A selection: hits, their analogues and other compounds. The true share with any hit is near 3.7%.
KCNK9 inh: human KCNK9 channel inhibition | Q9NPC2 | HEK293 KCNK9, FluxOR thallium flux fluorescence; stronger effect = lower value | B-score at 10 µM | 310,000 compounds, 1.2% hits;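 active means ratio B-score over 3 SD below the library mean, with starting fluorescence within 5 SD of its mean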;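 further: negative B-score means less thallium flux so channel inhibition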
KCNK3 block: human KCNK3 channel inhibition, primary screen; O14649; CHO-KCNK3 thallium flux, FluxOR fluorescence; stronger effect = lower value; B-score at 10 µM; 340,000 compounds, 0.84% hits; AID 602410;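 active means B-score under library mean minus 4 SD, starting fluorescence ratio at most library mean plus 5 SD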;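 further: more negative B-score means stronger inhibition of thallium flux through KCNK3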
Kir21 inh: blocks the mouse Kir2.1 inward-rectifier potassium channel; P35561; HEK293-Kir2.1, FluxOR thallium flux fluorescence; stronger effect = lower value; B-score at 10 µM; 310,000 compounds, 0.85% hits; AID 1672;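 active means fluorescence ratio B-score at or below minus 3 SD of library scores, with starting-brightness B-score within 2 SD, cut at about -4.2 in these data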;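 further: channel flux triggered by added potassium and thallium sulfate stimulus; B-score of peak minus minimum fluorescence over baseline after thallium stimulus; more negative B-score means stronger Kir2.1 block with less thallium influx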
KCNQ1 act: human KCNQ1 channel potentiation or activation | CHO-K1 KCNQ1, thallium flux FluxOR fluorescence; stronger effect = higher value | AID 2648 | B-score at 10 µM | P51787 | 310,000 compounds, 0.35% hits;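 active means fluorescence ratio B-score, a plate-corrected score, at least three library SD, with initial intensity B-score within 5 SD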
Target sequence (P51787 whole entry, looked up): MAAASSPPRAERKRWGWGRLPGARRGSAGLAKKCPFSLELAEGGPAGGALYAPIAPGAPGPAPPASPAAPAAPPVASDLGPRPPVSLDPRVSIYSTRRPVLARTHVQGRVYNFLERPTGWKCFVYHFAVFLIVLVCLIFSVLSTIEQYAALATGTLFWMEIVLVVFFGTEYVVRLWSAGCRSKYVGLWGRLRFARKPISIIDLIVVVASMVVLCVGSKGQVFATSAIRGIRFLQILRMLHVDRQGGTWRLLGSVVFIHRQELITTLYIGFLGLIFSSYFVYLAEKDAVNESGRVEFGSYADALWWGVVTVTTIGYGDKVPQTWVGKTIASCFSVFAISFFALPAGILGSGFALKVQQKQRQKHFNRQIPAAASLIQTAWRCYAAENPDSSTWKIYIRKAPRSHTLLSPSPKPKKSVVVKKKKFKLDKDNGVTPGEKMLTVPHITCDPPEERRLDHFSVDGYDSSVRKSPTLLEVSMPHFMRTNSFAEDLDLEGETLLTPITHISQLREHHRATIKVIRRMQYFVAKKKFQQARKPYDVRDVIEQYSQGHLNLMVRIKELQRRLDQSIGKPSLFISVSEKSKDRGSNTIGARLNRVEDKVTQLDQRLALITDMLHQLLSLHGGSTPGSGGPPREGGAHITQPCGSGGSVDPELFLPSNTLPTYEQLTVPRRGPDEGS
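Assay system: CHO-K1 cells stably expressing KCNQ1; Medium: assay buffer with matched DMSO; Also added: K+/Tl+ depolarizing stimulus; Dosing: single dose; Timing: dye 90 min, compound 20 min, room temperature; Measured by: kinetic FluxOR thallium fluorescence, 10-s 1-Hz baseline, 110-s post-stimulus read; Read-out: peak-minus-minimum fluorescence over initial fluorescence, negative-control normalized, B-scored.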
KCNQ1 block: inhibitors of human KCNQ1 potassium channel | CHO-K1 KCNQ1, FluxOR thallium flux fluorescence; stronger effect = higher value | 310,000 compounds, 1.3% hits | B-score at 10 µM | P51787;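 active means compounds whose thallium flux B-score, printed positive for inhibition, exceeds three library SD while starting fluorescence stays within three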;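 further: channel opened by potassium depolarization with thallium stimulus after 20 min compound exposure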
hERG protect: hERG (human) protection from proarrhythmic block. Q12809. CHO-hERG, FluxOR thallium flux, dofetilide IC70 present. activation (rescue from dofetilide block), less the hit threshold, % at 10 µM. 310,000 compounds, 0.51% hits. AID 1511;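 active means activation above the mean of controls blocked by dofetilide plus 5 SD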;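 further: thallium influx through hERG after potassium depolarization seen as dye fluorescence rise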
KCNK3 confirm: human KCNK3 channel inhibition, confirmation assay. shares compounds with KCNK3 block. CHO-KCNK3 thallium flux, FluxOR fluorescence; 0% buffer, 100% carvedilol maximal block. ratio percent of control, % at 10 µM. 2,400 compounds, 99% hits. AID 651638;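 active means ratio percent of control, averaged over triplicates, above buffer control mean plus 5 SD, cut at about 64% in these data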;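 further: ratio is the fluorescence rise from min to max over baseline after thallium stimulus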
KCNK3 noninduced: counter-screen for KCNK3 inhibitors: effect in non-induced cells; non-induced KCNK3 parental cells, FluxOR thallium flux; stronger effect = lower value; thallium flux ratio (lower = more inhibition) at 10 µM; AID 651747; shares compounds with KCNK3 block; 2,400 compounds, 40% hits;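 active means thallium flux ratio, averaged over three wells, more than 5 SD below the buffer control mean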;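 further: host cells are CHO cells without KCNK3 induction; ratio is peak minus trough fluorescence over baseline then normalized to buffer controls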
Numbers without * were called inactive.

Results for COc1ccc(CN(C)CC(=O)Nc2cccc3ccccc23)cc1F ?
KCNK9 inh: inactive; KCNK3 block: -11.1*; Kir21 inh: 1.17; KCNQ1 act: inactive; KCNQ1 block: inactive; hERG protect: -14.0; KCNK3 confirm: 90.7*; KCNK3 noninduced: inactive

How did COc1ccc(/C=N/N2CCN(c3ccc(Cl)cc3)CC2)cc1O do in these assays?
KCNK9 inh: inactive; KCNK3 block: inactive; Kir21 inh: 1; KCNQ1 act: inactive; KCNQ1 block: inactive; hERG protect: -0.5

What do the screens show for `CC(C)(C)OC(=O)C[C@@H]1C/C=C\C[C@H](CC(=O)N[C@H](CO)Cc2ccccc2)C(=O)N2CCC[C@H]2COC1=O`?
KCNK3 block: inactive

Results for CCOC(=O)c1sc2nc(C)nc(N3CCCCC3C)c2c1C (stereo not drawn) ?
KCNK9 inh: inactive; KCNK3 block: -8.78*; Kir21 inh: -0.01; KCNQ1 act: inactive; KCNQ1 block: inactive; hERG protect: -10.7; KCNK3 confirm: 90.3*; KCNK3 noninduced: 0.148*

Results for Cc1cccc(C)c1NC(=O)CN(C)CC(=O)Nc1ccc(F)c(Cl)c1 ?
KCNK9 inh: inactive; KCNK3 block: -11.6*; Kir21 inh: 0.09; KCNQ1 act: inactive; KCNQ1 block: inactive; hERG protect: 2.4; KCNK3 confirm: 81.7*; KCNK3 noninduced: inactive

What do the screens show for `O=C(O)c1ccccc1NSc1ccccc1[N+](=O)[O-]`?
KCNK9 inh: inactive; KCNK3 block: inactive; Kir21 inh: 0.23; KCNQ1 act: inactive; KCNQ1 block: inactive; hERG protect: -3.8

Results for COc1ccc(S(=O)(=O)N2CCN(c3ncccn3)CC2)cc1OC ?
KCNK9 inh: inactive; KCNK3 block: inactive; Kir21 inh: -0.71; KCNQ1 act: inactive; KCNQ1 block: inactive; hERG protect: -6.2

What do the screens show for `COc1ccc2c(c1)C(c1cccs1)=NNC(c1ccncc1)=N2`?
KCNK9 inh: inactive; KCNK3 block: -8.77*; Kir21 inh: -0.02; KCNQ1 act: inactive; KCNQ1 block: inactive; hERG protect: -9.3; KCNK3 confirm: 65.7*; KCNK3 noninduced: inactive

What do the screens show for `Cc1cc(C)c2ccc(N)nc2c1O`?
KCNK9 inh: inactive; KCNK3 block: inactive; Kir21 inh: -0.06; KCNQ1 act: inactive; KCNQ1 block: inactive; hERG protect: -9.1

What do the screens show for `Cc1cc(C)c2c(CN3CCC(C)CC3)cc(=O)oc2c1C`?
KCNK9 inh: inactive; KCNK3 block: -11.8*; Kir21 inh: 0.96; KCNQ1 act: inactive; KCNQ1 block: inactive; hERG protect: -4.1; KCNK3 confirm: 103.0*; KCNK3 noninduced: inactive

Results for COc1ccc(C2CC(c3cccc(C(F)(F)F)c3)=NN2c2ccc(S(N)(=O)=O)cc2)cc1 (stereo not drawn) ?
KCNK3 block: inactive

Results for O=C(c1cc(-c2cccc(Cl)c2)on1)N1CCCCCC1 ?
KCNK9 inh: inactive; KCNK3 block: -10.2*; Kir21 inh: -1.06; KCNQ1 act: inactive; KCNQ1 block: inactive; hERG protect: -2.8; KCNK3 confirm: 114.3*; KCNK3 noninduced: inactive

How did CN(C)Cc1c(O)ccc2[nH]cnc12 do in these assays?
KCNK9 inh: inactive; KCNK3 block: -10.3*; Kir21 inh: 0.94; KCNQ1 act: inactive; KCNQ1 block: inactive; hERG protect: -1.1; KCNK3 confirm: 79.7*; KCNK3 noninduced: inactive

Results for CCOc1ccccc1C(=O)NCC(=O)Nc1ncccc1C ?
KCNK9 inh: inactive; KCNK3 block: inactive; Kir21 inh: 0.96; KCNQ1 act: inactive; KCNQ1 block: inactive; hERG protect: -17.6

Results for COCCn1c(SCc2ccc(C(=O)OC)o2)nc2cc(Cl)ccc2c1=O ?
KCNK9 inh: -7.39*; KCNK3 block: -9.76*; Kir21 inh: 2.91; KCNQ1 act: inactive; KCNQ1 block: inactive; hERG protect: -1.2; KCNK3 confirm: 125.7*; KCNK3 noninduced: inactive

How did CCOC(=O)c1c(NC(=O)COC(=O)Cc2c[nH]c3ccccc23)sc(C(=O)N(C)C)c1C do in these assays?
KCNK9 inh: inactive; KCNK3 block: inactive; Kir21 inh: 0.03; KCNQ1 act: inactive; KCNQ1 block: inactive; hERG protect: -18.3

Results for CCOC(=O)Nc1cccc(NC(=O)c2ccccc2F)c1 ?
KCNK9 inh: inactive; KCNK3 block: -8.77*; Kir21 inh: 1.79; KCNQ1 act: inactive; KCNQ1 block: inactive; hERG protect: -9.9; KCNK3 confirm: 99.7*; KCNK3 noninduced: inactive

Results for CN(CC(=O)Nc1ccccc1Br)C(=O)c1ccccc1OCc1ccc(Cl)cc1 ?
KCNK3 block: inactive

Results for COc1ccc(-c2oc3ccccc3c(=O)c2OCC(=O)O)cc1 ?
KCNK9 inh: inactive; KCNK3 block: inactive; Kir21 inh: 1.04; KCNQ1 act: inactive; KCNQ1 block: inactive; hERG protect: -8.6

How did COc1cc(CN(C)Cc2cc(=O)oc3cc(C)c(Cl)cc23)ccc1OC(F)F do in these assays?
KCNK9 inh: inactive; KCNK3 block: -10.3*; Kir21 inh: -0.06; KCNQ1 act: inactive; KCNQ1 block: inactive; hERG protect: -7.5; KCNK3 confirm: 105.7*; KCNK3 noninduced: inactive

Results for COCCn1c(=NC(=O)CSC(C)=O)sc2cc(F)ccc21 ?
KCNK9 inh: inactive; KCNK3 block: inactive; Kir21 inh: 0; KCNQ1 act: inactive; KCNQ1 block: inactive; hERG protect: -1.8

How did Cc1ccccc1OCCC(=O)OCC(=O)N1c2ccccc2NC(=O)C1(C)C do in these assays?
KCNK9 inh: inactive; KCNK3 block: inactive; Kir21 inh: -0.23; KCNQ1 act: inactive; KCNQ1 block: inactive; hERG protect: -6.2

How did O=[N+]([O-])c1cccc(C2NCC(c3ccccc3Cl)c3c2[nH]c2ccccc32)c1 (stereo not drawn) do in these assays?
KCNK9 inh: -8.07*; KCNK3 block: -9.55*; Kir21 inh: -0.23; KCNQ1 act: inactive; KCNQ1 block: 7*; hERG protect: -14.5; KCNK3 confirm: 124.7*; KCNK3 noninduced: 0.143*

Results for N#CCC(=O)Nc1ccc(C(=O)OCC(=O)N=c2sccn2Cc2ccccc2Cl)cc1 ?
KCNK9 inh: inactive; KCNK3 block: -10.7*; Kir21 inh: 2.83; KCNQ1 act: inactive; KCNQ1 block: inactive; hERG protect: -16.1; KCNK3 confirm: 92.0*; KCNK3 noninduced: inactive

What do the screens show for `Cc1ccc(-c2nc(=S)c3c(n2Cc2cccnc2)CC(C)(C)OC3)cc1`?
KCNK9 inh: inactive; KCNK3 block: inactive; Kir21 inh: -0.01; KCNQ1 act: inactive; KCNQ1 block: inactive; hERG protect: -9.2
